Screening results deposited in PubChem by Broad Institute.
GASC1 inh: blocks human GASC-1 (KDM4C) demethylase activity; Q9H3R0; GST-KDM4C 2-372, H3K9me3 peptide, LANCE TR-FRET; inhibition, % at 12.5 µM; 96,000 tested, 0.15% active; AID 720574;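 active = mean replicate inhibition above about 25%, with at least 55% of replicates also reaching it, limit read from the data, passing the limit was not always enough; inconclusive = only one of those two conditions met; inactive = neither condition met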
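reagent = H3K9me3 peptide substrate, Fe(II), 2-oxoglutarate | system = GST-tagged GASC-1 (JMJD2C) catalytic fragment, aa 2-372 | amount = enzyme final amount 10 nM | read-out = Fall in 671/618 emission ratio as inhibition | medium = HEPES buffer, pH 7.5, plus ascorbate | schedule = 30 min reaction, 60 min detection, RT | measured by = LANCE TR-FRET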
Pf Dd2 inh: blocks growth of Plasmodium falciparum Dd2 parasites | activity change, % at 10 µM | 94,000 tested, 2.3% active | AID 1159554 | P. falciparum Dd2 growth, SYBR Green, 72 h; hits give low values; in the data active = activity change below about -80%; inconclusive = no clear call, values can overlap the other calls
IDH1 R132H inh: blocks human IDH1 R132H reductase activity. 70,000 tested, 0.18% active. O75874. inhibition, % at 10 µM. diaphorase/resazurin fluorescence, 60 min; in the data active = inhibition above about 34%; inconclusive = no clear call, values can overlap the other calls; inactive = below about 11%;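 note: 0% = DMSO and 100% = no enzyme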
Target sequence (O75874 whole entry R132H): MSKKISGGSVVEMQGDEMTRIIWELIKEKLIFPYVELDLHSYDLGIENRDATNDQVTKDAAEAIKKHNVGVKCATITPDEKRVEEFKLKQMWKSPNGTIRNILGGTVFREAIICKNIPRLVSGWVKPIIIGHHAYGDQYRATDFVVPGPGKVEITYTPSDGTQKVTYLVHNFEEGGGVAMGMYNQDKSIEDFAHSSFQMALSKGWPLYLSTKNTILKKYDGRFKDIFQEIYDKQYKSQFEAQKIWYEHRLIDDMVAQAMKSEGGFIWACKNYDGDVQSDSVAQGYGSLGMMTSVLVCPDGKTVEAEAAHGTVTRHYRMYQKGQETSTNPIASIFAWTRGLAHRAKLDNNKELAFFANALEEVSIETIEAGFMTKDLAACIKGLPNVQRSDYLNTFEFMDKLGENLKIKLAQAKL
T cruzi growth-1: T. cruzi proliferation inhibition | T. cruzi beta-gal in NIH3T3, GalScreen luminescence, 90 h | inhibition, % at 8.34 µM | 77,000 tested, 5.9% active | AID 624255;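 active = mean inhibition above about 93%, with at least 55% of replicates each passing it, limit read from the data, passing the limit was not always enough; inconclusive = only one of those two conditions holds; inactive = neither condition holds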
T cruzi growth-2: inhibitors of T. cruzi proliferation; shares compounds with T cruzi growth-1; T. cruzi beta-gal in NIH3T3, GalScreen luminescence, 90 h; inhibition, % at 8.35 µM; 5,600 tested, 72% active;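 active = mean replicate inhibition above about 95% and at least 55% of replicates individually reaching it, limit read from the data; inconclusive = only one of the two criteria is met; inactive = neither criterion is met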
T cruzi growth-3: blocks T. cruzi growth in NIH3T3 host cells; inhibition, % at 2.09 µM; T. cruzi beta-gal in NIH3T3, GalScreen luminescence, 90 h; AID 651740; shares compounds with T cruzi growth-1; 5,600 tested, 21% active;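 active = mean inhibition above about 95%, with at least 55% of replicates also reaching it, limit read from the data; inconclusive = meets just one of the two conditions; inactive = meets neither condition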;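 note: plate controls were neutral control median for no effect and positive control median for full effect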
NIH3T3 tox: cytotoxicity in mouse NIH/3T3 fibroblasts; shares compounds with T cruzi growth-1; NIH/3T3 viability, CellTiter-Glo ATP luminescence, 90 h; cytotoxicity (signal decrease), % at 8.35 µM; 5,600 tested, 14% active; AID 651742;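 active = mean signal decrease across replicates above about 35% based on untreated-well scatter, with enough replicates individually passing, limit read from the data; inconclusive = no rule stated though some were filed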;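 note: 0% = median of neutral control wells and 100% = median of positive control wells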
NIH3T3 tox 2: kills mouse NIH/3T3 fibroblasts | AID 651744 | 5,600 tested, 56% active | shares compounds with T cruzi growth-1 | NIH/3T3 viability, CellTiter-Glo ATP luminescence, 90 h | inhibition, % at 24.9 µM;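 active = mean loss of cell viability signal at or above a set limit, and enough replicates individually reaching it; inconclusive = meets only the mean limit or only the replicate share; inactive = meets neither condition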;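 note: 0% = median of neutral control wells and 100% = median of positive control wells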
* = called active by the depositor; ? = inconclusive; . = not tested or not shown. Compounds with a hit are over-represented: about 5.8% of the library has one in this group of screens.

SMILES	GASC1 inh	Pf Dd2 inh	IDH1 R132H inh	T cruzi growth-1	T cruzi growth-2	T cruzi growth-3	NIH3T3 tox	NIH3T3 tox 2
Cc1noc(C)c1NC(=O)Nc1ccc2c(c1)C(=O)N([C@H](C)CO)C[C@H](C)[C@H](CN(C)Cc1ccc3c(c1)OCO3)O2	1	7	.	-17	.	.	.	.
C[C@@H]1CCCCO[C@@H](CN(C)C(=O)Nc2ccc(F)cc2)[C@@H](C)CN([C@H](C)CO)C(=O)c2cc(NC(=O)Nc3ccc4c(c3)OCO4)ccc2O1	0	11	3	-23	.	.	.	.
COc1ccccc1C#Cc1ccc([C@H]2[C@@H](CO)N(C(=O)C3CCCC3)[C@H]2C#N)cc1	-4	-27	.	.	.	.	.	.
COc1ccccc1C#Cc1ccc([C@H]2[C@@H](CO)N3CCCCN(C(=O)C4CC4)C[C@@H]23)cc1	.	-59	.	110*	104*	65	57*	47*
C[C@H]1CN([C@@H](C)CO)C(=O)c2cc(C#CCc3ccccc3)cnc2O[C@@H]1CN(C)Cc1cccc(F)c1	-2	-52	0	?	90	89	-34	104*
C[C@@H](NC(=O)C[C@@H]1C=C[C@@H](NC(=O)C2CCOCC2)[C@@H](CO)O1)c1ccccc1	1	12	0	-8	.	.	.	.
C[C@@H]1CN([C@@H](C)CO)C(=O)c2cccc(NC(=O)c3ccncc3)c2O[C@H]1CN(C)Cc1ccc2c(c1)OCO2	3	-8	0	103*	97*	92	-3	27*
CO[C@H]1CN(C)C(=O)c2ccc(NC(=O)Nc3ccccc3)cc2OC[C@H](C)N(C(C)=O)C[C@@H]1C	-1	-6	.	.	.	.	.	.
CC(C)NC(=O)Nc1ccc2c(c1)CC(=O)N([C@@H](C)CO)C[C@@H](C)[C@H](CN(C)Cc1ccc(Oc3ccccc3)cc1)O2	3	?	0	101*	107*	42	30	104*
Cc1ccc(S(=O)(=O)Nc2ccc3c(c2)C(=O)N([C@H](C)CO)C[C@H](C)[C@@H](CN(C)CC2CCCCC2)OCCCC[C@H](C)O3)cc1	1	-38	.	48	.	.	.	.
C[C@@H]1CN([C@H](C)CO)C(=O)c2cccc(NC(=O)Nc3ccc(C(F)(F)F)cc3)c2O[C@@H]1CN(C)Cc1ccccc1	-2	-15	.	34	.	.	.	.
CC(C)NC(=O)Nc1ccc2c(c1)C(=O)N([C@H](C)CO)C[C@@H](C)[C@H](CN(C)S(=O)(=O)c1ccc(F)cc1)O2	-1	-16	1	30	.	.	.	.
C[C@H](CO)N1C[C@H](C)[C@@H](CN(C)C(=O)Nc2ccccc2F)Oc2cc(-c3cccc(C#N)c3)ccc2S1(=O)=O	0	-50	.	?	103*	51	41*	69*
C[C@H]1CN([C@@H](C)CO)C(=O)c2cc(C#CC3CCCCC3)cnc2O[C@H]1CN(C)C(=O)Nc1ccccc1	-3	-18	-2	.	.	.	.	.
COc1ccc(NC(=O)N(C)C[C@H]2Oc3cc(-c4cccc(C(=O)N(C)C)c4)ccc3S(=O)(=O)N([C@H](C)CO)C[C@H]2C)cc1	4	14	0	.	.	.	.	.
C[C@@H]1CCCCO[C@H](CN(C)S(=O)(=O)c2cccs2)[C@@H](C)CN([C@@H](C)CO)C(=O)c2cc(NC(=O)Nc3ccccc3)ccc2O1	0	.	1	?	107*	42	8	25
C[C@@H]1CN([C@@H](C)CO)S(=O)(=O)c2ccc(-c3ccncc3)cc2O[C@@H]1CN(C)C(=O)Nc1ccc(C(F)(F)F)cc1	-5	-9	1	?	108*	85	23	67*
O=C(Nc1ccccc1)N1CCCCN2[C@@H](CO)[C@@H](c3ccc(C#Cc4cccnc4)cc3)[C@@H]2C1	-1	-66	.	105*	109*	90	18	81*
CCOC(=O)c1ccccc1NC(=O)CSc1nc2ccccc2[nH]1	.	.	0	.	.	.	.	.
CCc1cnc(N2[C@H](C#N)[C@@H](c3ccc(-c4cccc(F)c4)cc3)[C@@H]2CO)s1	-2	-22	.	?	104*	52	-4	100*
C[C@@H]1CCCCO[C@@H](CN(C)Cc2ccccc2)[C@@H](C)CN([C@@H](C)CO)C(=O)c2cc(NC(=O)Nc3cccc4ccccc34)ccc2O1	1	-19	2	115*	107*	109*	18	6
CC(C)NC(=O)N1[C@H](C#N)[C@@H](c2ccc(C#CC3CCCCC3)cc2)[C@H]1CO	2	-7	.	54	.	.	.	.
O=C(Nc1cccc(F)c1)N1CCCCN2[C@H](CO)[C@H](c3ccc(C#Cc4ccccc4)cc3)[C@H]2C1	-2	-63	.	71	.	.	.	.
CO[C@H](CN(C)C(=O)Nc1ccc(Cl)cc1)[C@@H](C)CN(Cc1ccccc1Cl)[C@H](C)CO	3	-44	0	102*	106*	78	23	77*
C[C@H](CO)N1C[C@H](C)[C@H](CN(C)Cc2ccc(Oc3ccccc3)cc2)Oc2ccc(NC(=O)Nc3cccc4ccccc34)cc2C1=O	-3	-65	.	123*	104*	100*	33	37*
SMILES	GASC1 inh	Pf Dd2 inh	IDH1 R132H inh	T cruzi growth-1	T cruzi growth-2	T cruzi growth-3	NIH3T3 tox	NIH3T3 tox 2
C[C@@H]1CN([C@H](C)CO)C(=O)c2cc(C#CC3CC3)cnc2O[C@@H]1CN(C)C(=O)Nc1ccccc1	0	-12	-5	107*	53	46	-5	20
CCCNC(=O)N(C)C[C@H]1Oc2cc(C#Cc3cccc(F)c3)ccc2S(=O)(=O)N([C@H](C)CO)C[C@@H]1C	-1	-53	0	114*	94	57	25	60*
CC(C)NC(=O)Nc1ccc2c(c1)C(=O)N([C@H](C)CO)C[C@H](C)[C@H](CN(C)C(=O)Nc1ccc(F)cc1)OCCCC[C@H](C)O2	0	48	2	96*	104*	70	-1	-13
C[C@H]1CCCCO[C@@H](CN(C)Cc2ccccc2)[C@@H](C)CN([C@@H](C)CO)C(=O)c2cc(NC(=O)NC3CCCCC3)ccc2O1	2	-55	5	-116	.	.	.	.
COc1ccc(-c2ccc([C@H]3[C@@H](C#N)N(C(=O)C4CC4)[C@H]3CO)cc2)cc1	-2	-44	.	105*	83	35	-9	20
COc1ccccc1S(=O)(=O)N[C@H]1CC[C@H](CCn2cc(C3CCCCC3)nn2)O[C@H]1CO	-2	30	0	-16	.	.	.	.
CCCC#Cc1ccc2c(c1)O[C@H](CN(C)C(=O)c1ccccc1F)[C@H](C)CN([C@@H](C)CO)S2(=O)=O	-1	-72	-1	88	.	.	.	.
